Screening data: PubChem, The Scripps Research Institute Molecular Screening Center
A selection: hits, their analogues and other compounds. The true share with any hit is near 2%.
M1 ag: agonists of human M1 muscarinic receptor | AID 588814 | CHO-K1 hM1, Fluo-8 calcium fluorescence, agonist mode; 0% DMSO, 100% acetylcholine EC100 | activation, % at 3 µM | actives 0.33% (n = 360,000);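 active = activation above the run's mean compound activation plus 3 SD, cut at about 16% in these data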;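 note: peak over basal fluorescence ratio within a 140 s kinetic read after compound addition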
Target sequence (P11229 whole entry, looked up): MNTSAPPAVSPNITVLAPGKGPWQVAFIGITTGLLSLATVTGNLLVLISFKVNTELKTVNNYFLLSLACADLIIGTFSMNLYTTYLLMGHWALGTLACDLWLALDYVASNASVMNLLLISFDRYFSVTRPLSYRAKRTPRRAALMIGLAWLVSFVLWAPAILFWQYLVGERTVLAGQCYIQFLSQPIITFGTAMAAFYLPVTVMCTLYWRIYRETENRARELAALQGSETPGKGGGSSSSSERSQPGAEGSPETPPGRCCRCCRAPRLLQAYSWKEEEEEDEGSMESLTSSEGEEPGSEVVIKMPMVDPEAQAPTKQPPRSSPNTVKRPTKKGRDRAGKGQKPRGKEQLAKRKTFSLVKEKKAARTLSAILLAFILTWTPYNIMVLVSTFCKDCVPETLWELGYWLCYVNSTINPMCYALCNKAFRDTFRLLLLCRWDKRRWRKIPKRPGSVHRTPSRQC
M5 antag: CHRM5 antagonism in calcium assay; P08912; CHO-hM5 cells, Fluo-8 calcium fluorescence, ACh EC80; inhibition, % at 3 µM; actives 0.59% (n = 360,000); AID 624040;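 active = inhibition above a per-plate cutoff, the mean of that plate's test compounds plus 3 SD, cut at about 27% in these data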;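 note: 0% = acetylcholine EC80 with DMSO and 100% = DMSO without agonist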
M1 antag: blocks human M1 muscarinic receptor | P11229 | CHO-K1 hM1, Fluo-8 calcium fluorescence, ACh EC80 antagonist | inhibition, % at 3 µM | actives 1.3% (n = 360,000);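 active = percent inhibition above its own plate's cutoff, namely the mean of that plate's compound wells plus 3 SD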;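 note: peak over basal fluorescence ratio during 140 s after agonist addition; 0% = ACh EC80 plus DMSO and 100% = DMSO alone without agonist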
CHRM5 PAM: potentiates acetylcholine response at human M5 receptor; P08912; CHO-K1 hM5, Fluo-8 calcium, ACh EC20 PAM; 0% = ACh EC20, 100% = ACh EC100; activation, % at 3 µM; actives 0.3% (n = 360,000); AID 624038;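 active = activation above the run cutoff, the mean activation of all test compounds plus 3 SD, cut at about 18% in these data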
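Measured by: Fluo-8 calcium fluorescence; material: human M5 receptor in CHO-K1 cells; schedule: Post-acetylcholine fluorescence recording 140 s; benchmarks: low control EC20 acetylcholine (0%), high control EC100 acetylcholine (100%); read-out: Max/basal fluorescence ratio as % of EC20–EC100 ACh window; compound: single dose, 3 µM nominal final test concentration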
CHRM1 PAM: positive allosteric modulators of human M1 muscarinic receptor. AID 588819. activation, % at 3 µM. actives 0.088% (n = 360,000). CHO-K1 hM1, Fluo-8 calcium fluorescence, ACh EC20; 0% = ACh EC20, 100% = maximal ACh. P11229; in the data active = activation above about 19%, passing the limit was not always enough
M5 ag: agonists of human muscarinic M5 receptor (CHRM5); P08912; CHO-K1 hM5 cells, Fluo-8 calcium fluorescence; 0% DMSO wells, 100% maximal acetylcholine response; activation, % at 3 µM; actives 0.19% (n = 360,000); AID 624037;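 active = activation above the run's mean over test compounds plus 3 SD, cut at about 23% in these data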;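 note: signal is peak over basal fluorescence ratio across the kinetic read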
* marks the source's active call; other numbers are inactive results; . = no result shown.

SMILES	M1 ag	M5 antag	M1 antag	CHRM5 PAM	CHRM1 PAM	M5 ag
COC(=O)c1ccc(CN2CCC(CO)(Cc3ccccc3Cl)CC2)cc1	19*	0	52*	-3	-5	-11
O=[N+]([O-])c1cccc(SSc2cccc([N+](=O)[O-])c2)c1	11	13	-3	12	9	26*
O=C(Nc1ccc(NS(=O)(=O)c2ccccc2)cc1)c1ccc(Cl)cc1	-4	11	-3	-7	3	-6
CC1CCCCN1C(=O)CSc1nc(-c2ccccc2)cc(=O)[nH]1 (centres undefined)	-1	-9	0	20*	5	1
Cc1cc(C)cc(NS(=O)(=O)c2cc(Br)cnc2N)c1	-3	4	-3	-3	0	-6
COc1ccc(N(CC(=O)NCCc2ccccc2)C(=O)c2csnn2)cc1OC	-3	2	8	2	0	0
O=C(C(=O)N1CCN(c2ccncc2)CC1)c1cccc(Br)c1	.	0	.	-2	.	-6
CCCN1CCc2c(sc(NC(=S)NC(=O)c3ccccc3)c2C#N)C1	37*	17	19	-12	-7	19
CCn1c(=O)c2cc(C(=O)NCCN(C)C)sc2c2ccccc21	-1	-11	-6	19*	2	-4
Cc1cc(C)c(C#N)c(SCc2nnc(-c3ccccc3[N+](=O)[O-])o2)n1	-6	47*	43*	-21	-34	-2
Cc1ccccc1S(=O)(=O)NC(=O)C1(C)CCN1C(=O)CC1CCCC1 (centres undefined)	0	3	-16	-1	12	1
CN(C)Cc1csc(NC(=O)Nc2ccccc2Oc2ccccc2)n1	2	-4	1	-3	-6	0
CCOC1CCCc2oc(-c3ccc(N(C)C)cc3)c(C(=O)OC)c21 (centres undefined)	.	-10	.	13	.	-1
COC(=O)COc1ccc(S(=O)(=O)NCc2ccncc2)cc1	-1	28*	23	-17	-10	7
COc1ccc(C(C(=O)Nc2c(C)cccc2C)N2CCN(C)CC2)cc1 (centres undefined)	.	-13	.	8	.	1
O=C(COC(=O)/C=C/c1ccccc1)Nc1ccc2c(c1)OCCO2	2	7	-18	-3	27*	-1
Cc1ccc(S(=O)(=O)N2C(=O)CCC2C(=O)O/N=C(\N)c2ccc([N+](=O)[O-])cc2)cc1 (centres undefined)	-3	-3	-2	7	2	-2
CCN(CC)CCNC(=O)c1ccc(NC(=O)c2cccc(S(=O)(=O)Nc3ccc(C)cc3)c2)cc1	-12	52*	98*	-19	-31	-11
COc1ccccc1C(=O)NCC(c1ccco1)N1CCc2ccccc21 (centres undefined)	-4	-1	6	-4	-5	-1
CN1CCN(C2Cc3ccccc3Sc3ccc(Cl)cc32)CC1 (centres undefined)	-3	54*	74	-18	-22	0
C/C(=N\NC(=O)Nc1ccccc1)c1ccc2ccccc2c1	-8	34*	2	-7	-5	-4
CC1(c2ccc(Cl)cc2)NC(=O)N(CC(=O)Nc2cccnc2Cl)C1=O (centres undefined)	22*	5	-10	0	6	11
COc1ccccc1CNc1nc(NCc2ccccc2)nc2ccsc12	6	76*	26	-22	-14	36*
O=S(=O)(NCCN1CCCC1)c1ccc(C(F)(F)F)cc1	-11	8	10	-5	-10	-5
CCN(CC)C(=O)c1ccc(COc2ccc(Cl)c(C)c2)o1	4	31*	32*	-23	-10	2
SMILES	M1 ag	M5 antag	M1 antag	CHRM5 PAM	CHRM1 PAM	M5 ag
CC1c2cc3c(cc2CCN1CC(=O)Nc1ccc(S(=O)(=O)N2CCCC2)cc1)OCCCO3 (centres undefined)	-13	23	102*	-20	-41	-7
CC1CCC(C(C)C)C(OC(=O)Cn2c(-c3ccc(Cl)cc3)[n+](C)c3ccccc32)C1 (centres undefined)	-4	22	42*	-18	-19	-16
COCC(=O)NNS(=O)(=O)c1ccccc1[N+](=O)[O-]	0	14	3	20*	1	0
c1ccc(CNc2nc(NCCOc3ccccc3)c3sccc3n2)cc1	19*	35*	43*	-21	-28	21
Cc1nnc2ccc(-c3cccc(NS(=O)(=O)c4ccccc4[N+](=O)[O-])c3)nn12	-7	10	32*	-11	-24	-4
CC(=O)CC(c1ccccc1)S(=O)(=O)c1ccc(C)cc1 (centres undefined)	-2	-10	27*	5	-4	-2
CC1=C(C(=O)N2CCCCCC2)CC(CC(=O)NCCc2ccccn2)C(=O)N1Cc1ccc(C(C)(C)C)cc1 (centres undefined)	.	-1	.	-8	.	0
COC(=O)CCCn1cc(CN2CC(N3CCN(Cc4ccccc4F)CC3)CS2(=O)=O)nn1 (centres undefined)	.	1	.	5	.	1
C=Cc1ccc(CC2(C)C(=O)Nc3ccc(-c4cccnc4)cc32)cc1 (centres undefined)	-1	-2	2	-8	-3	1
C#CC[N+](C)(C)CCCCCCCCCCCC	-14	21	56*	-19	-26	-8
CCOC(=O)C1CCCN(C/C(O)=C(\C#N)c2nc(-c3ccccc3)cs2)C1 (centres undefined)	56*	-3	22	-6	-24	23*
CCOC(=O)c1[nH]c(C)c(CN(C(C)=O)c2ccc(OCC)cc2)c1C	-14	11	26*	-14	-29	-11
CCn1cc(CNC(=O)C2CCC(=O)N(Cc3ccccc3F)C2)cn1 (centres undefined)	-6	8	-9	-4	6	-4
Cc1cccc(S(=O)(=O)NC(=O)C2(C)CCN2C(=O)Cc2cc(F)ccc2F)c1 (centres undefined)	-10	4	102*	-3	13	1
CNc1cccc(-c2cccc(C(=O)N3CCOCC3)c2)n1	-3	6	-13	-8	6	0
CC1(C(=O)Nc2ccc3c(c2)OCCO3)CCC(=O)N1C1CCN(Cc2ccccc2)CC1 (centres undefined)	-6	-2	1	1	2	-1
